Source: PubChem BioAssay
Rows were chosen to be rich in hits. Some 1.1% of all compounds tested hit in one or more screens of this group.
CAL PDZ FP-1: CAL PDZ peptide-binding inhibitors, primary screen, biochemical, fluorescence polarization, Cer-tagged CAL PDZ, HTS | purified CAL PDZ, TMR-peptide fluorescence polarization, 1 h | inhibition, % at 20 µM | 0.02% of 330,000 active | Golgi-associated PDZ and coiled-coil motif-containing protein (Homo sapiens), Q9HD26;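 active = highest replicate inhibition of at least 40%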;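 note: plate controls were DMSO neutral control wells for no effect and unlabeled competitor peptide control wells for full effect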
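Assay system – tagged CAL PDZ protein CerCALP, purified · Timing – 1 h at RT · Compound – single point, 20 µM · Measured by – fluorescence polarization from S- and P-plane intensities, G-factor corrected · Evaluation – inhibition from polarization loss · Probe or stimulus – TMR reporter peptide T*-PRC34 · Buffer or medium – pH 7.4 phosphate-saline buffer, reducing agent, detergent, IgG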
CAL PDZ FP-2: untagged CAL PDZ binding inhibitors, primary screen, biochemical, fluorescence polarization, HTS | Golgi-associated PDZ and coiled-coil motif-containing protein (Homo sapiens), Q9HD26 | inhibition, % at 24.9 µM | AID 602252, 2012 | purified CAL PDZ, TMR-peptide fluorescence polarization, 1 h | 0.92% of 300,000 active;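 active = mean inhibition of at least 30% with at least half of replicates also reaching 30%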;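 note: 0% = DMSO neutral control and 100% = excess unlabeled competitor peptide PRC23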
PglD inh: C. jejuni PglD acetyltransferase inhibitors, primary screen, biochemical, DTNB colorimetric, single point. UDP-N-acetylbacillosamine N-acetyltransferase PglD (Campylobacter jejuni). purified PglD enzyme, DTNB colorimetric CoA detection. inhibition, % at 12.5 µM. 0.098% of 360,000 active. AID 602405, 2012; in the data active = inhibition above about 16%, passing the limit was not always enough
miR122 inh: miR-122 Renilla sensor signal increase in Huh7, primary screen, miR-122 inhibitor project, cell-based, single point, plate reader. activation (reporter increase), % at 12.5 µM. Huh7 miR-122 Renilla luciferase sensor, 48 h; neutral wells = 0, positive control = 100. 0.3% of 340,000 active. AID 602342, 2012;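 active = mean replicate activation score at least 90 and every replicate individually at or above 90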;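 note: higher luciferase means less miR-122 activity so hits act as miR-122 inhibitors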
Cneo AK release: Cryptococcus neoformans cell lysis inducers, primary screen, AK release luminescence, single concentration; lysis activity, % at 15 µM; 0.2% of 360,000 active; C. neoformans lysis, adenylate kinase release luminescence, 4 h; normalised: neutral wells 0, clomiphene wells 100;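 active = mean lysis activity across replicates of at least 80%, whatever share of replicates individually reach that level; inactive = mean lysis activity below 80%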
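Assay system: C. neoformans cells. Amount: yeast cell density of 5 × 10^6 cells/mL. Technique: AK luminescence. Buffer or medium: YPD. Times: static 4 h at 37 °C with compound, 1 h detection. Dosing: single-point compound dose. Read-out: lysis from increased AK signal.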
* = called active by the depositor; / = no result given; [ ] = another dose, or the depositor's remark.

SMILES	CAL PDZ FP-1	CAL PDZ FP-2	PglD inh	miR122 inh	Cneo AK release
CCC(=O)N[C@H]1CC[C@@H](CCNC(=O)Nc2ccc(F)cc2)O[C@H]1CO	/	/	0.1	/	7.7
COc1cccc(S(=O)(=O)NCc2ccc(C(=O)N3CCN(C)CC3)cc2)c1	-0.7	-4.5	1.1	-1.4	-1.0
CN1[C@@H]2Cn3c(ccc(-c4ccccc4F)c3=O)[C@H]1[C@@H](C(=O)NCc1ccccn1)[C@@H]2CO	/	/	-2.7	/	-1.3
O=C(/C=C/c1cccc([N+](=O)[O-])c1)NCCSCc1cccc(Cl)c1	-0.2	51.7*	-1.1	-10.6	0.0
CN(C)S(=O)(=O)c1ccc2c(c1)nc(CCC(=O)NCC1CCCCC1)n2C	-1.0	-3.5	-1.7	164.0*	0.9
O=C(O)c1cccc(NC(=O)c2cccc(S(=O)(=O)Nc3cccc([N+](=O)[O-])c3)c2)c1	-2.0	96.5*	-5.0	-1.4	3.8
C[C@H](CO)N1C[C@H](C)[C@H](CN(C)Cc2ccc(C(=O)Nc3ccccc3N)cc2)Oc2ccc(N(C)C)cc2CC1=O	/	/	3.1	355.3*[16.7 µM]	37.4
COCCOC(=O)c1c(C)oc2ccc(NS(=O)(=O)c3ccc(C)cc3)cc12	-3.3	-7.7	-2.4	103.2*	-1.6
COc1ccc(OC)c(NC(=O)NNC(=O)CCCOc2ccc(Cl)cc2C)c1	-0.5	47.8*	/	/	/
N=c1c2c(ncn1CCCO)Oc1cc(O)ccc1C2c1ccccc1 (stereo unspecified)	-2.1	39.0*	-3.6	-8.4	-5.2
O=C(Nc1ccnn1C1CCN(CC2CC=CCC2)CC1)c1ccccc1Cl (stereo unspecified)	0.6	51.4*	-3.4	3.4	-2.0
CCCC#Cc1cnc2c(c1)C(=O)N([C@H](C)CO)C[C@@H](C)[C@H](CN(C)S(=O)(=O)c1ccccc1)O2	/	/	3.2	16.7[16.7 µM]	0.7
Cc1ccccc1OCC(=O)OCC(=O)c1cc(C)n(C2CC2)c1C	-2.2	46.5*	-0.3	-2.4	1.4
Cc1nn(-c2ccccc2)c(C)c1NC(=O)COC(=O)c1ccc(Cl)c(S(N)(=O)=O)c1	0.6	64.8*	-2.6	/	-0.6
CC(=O)c1cccc(OCC(=O)N2CCCc3ccccc32)c1	-1.3	/	10.5	/	-0.4
CC(Oc1ccc(Cl)cc1C(N)=O)C(=O)N1CCc2ccccc21 (stereo unspecified)	1.2	72.9*	-4.8	-5.3	1.4
Cc1ccc(NS(=O)(=O)c2cc(C(=O)Nc3cccc([N+](=O)[O-])c3)ccc2C)cc1	0.0	1.2	6.6	131.4*	2.0
O=C(c1ccc(F)cc1)N1C[C@@H]2[C@H](c3ccccc31)[C@H](CO)N2Cc1ccc2c(c1)OCO2	/	/	2.3	41.7[16.7 µM]	-1.7
Cn1c(Oc2ccccc2NCc2cccc(Br)c2)cc(=O)n(C)c1=O	-0.7	79.1*	8.1	-10.5	1.0
CC(=O)N1[C@@H]2Cn3c(ccc(/C=C/c4ccccc4)c3=O)[C@H]1[C@@H](C(=O)NCC1CC1)[C@@H]2CO	/	/	1.9	1.3[16.7 µM]	0.3
O=C(NCc1cccnc1)c1cc(C2CCCCN2C(=O)c2cccs2)on1 (stereo unspecified)	/	/	-2.5	-1.6	1.4
COc1ccc(/C=N/N=C2/NC(=O)C(CC(=O)NC(N)=O)S2)cc1 (stereo unspecified)	0.1	49.1*	-1.4	/	1.1
COc1ccc(NC(=O)N[C@H]2CC[C@@H](CCNS(=O)(=O)c3cccc(Cl)c3)O[C@@H]2CO)cc1	/	/	-1.6	/	-2.5
O=C(NC(N1CCCC1)C(Cl)(Cl)Cl)c1ccccc1 (stereo unspecified)	-0.2	-3.6	-5.0	5.9	-0.4
CO[C@@H]1CN(C)C(=O)c2cc(NS(=O)(=O)c3cccc(F)c3)ccc2OC[C@@H](C)N(Cc2cc(F)ccc2F)C[C@@H]1C	/	/	1.2	3.0[16.7 µM]	15.3
SMILES	CAL PDZ FP-1	CAL PDZ FP-2	PglD inh	miR122 inh	Cneo AK release
O=C(CCCSc1nnnn1-c1cccc2ccccc12)c1ccc(F)cc1	/	45.8*	5.0	-12.3	-1.6
COc1cc(OC)c2c(-c3cccc(-c4ccc(OC(F)(F)F)cc4)c3)cc(=O)oc2c1	-0.9	-4.7	3.3	-9.2	2.7
COCCNC(=O)CSc1nc2ccccc2c(=O)n1CC1CCCO1 (stereo unspecified)	-2.0	0.8	2.0	285.9*	-0.1
O=C(C[C@@H]1CC[C@H]2[C@@H](COC[C@H](O)CN2C(=O)c2ccccc2F)O1)NCc1ccc(Cl)c(Cl)c1	/	/	0.8	-5.3[16.7 µM]	2.7
CC1CCc2c(sc3nc(CSc4nnnn4C)[nH]c(=O)c23)C1 (stereo unspecified)	-2.0	60.1*	-1.5	-7.2	1.6
CC(C)NC(=O)Nc1ccc2c(c1)C(=O)N([C@H](C)CO)C[C@H](C)[C@@H](CN(C)C(=O)NC(C)C)OCCCC[C@H](C)O2	/	/	0.4	28.3[16.7 µM]	113.5*
CC(/C=N/NC(=O)c1nnn(-c2nonc2N)c1CN(C)C)=C\c1ccco1	-2.1	/	-10.5	-6.1	3.5
Cn1c(SCC(=O)Nc2ccc3c(c2)OCCO3)nnc1-c1ccccn1	7.0	-1.9	-1.3	15.0	1.2
COC(=O)c1ccc2c(=O)n(CC3CCCO3)c(SCC(=O)Nc3ccccc3Cl)nc2c1 (stereo unspecified)	-1.5	1.7	-0.5	2.7	0.8
Cc1cn(C(C)C)c(=O)n(-c2ccccc2)c1=O	/	32.8*	2.2	-0.1	-2.5
CSC[C@H](NC(=O)COc1cc2c(c3oc(=O)c(C)c(C)c13)CCC(C)(C)O2)C(=O)O	-1.9	-9.8	-5.3	7.8	1.4
CC(C)Cn1c(N)c(C(=O)COC(=O)c2cc(F)cc(F)c2)c(=O)n(C)c1=O	-2.7	35.6*	/	/	/
O=C(C[C@H]1C[C@H]2c3cc(NC(=O)NC4CCCC4)ccc3O[C@H]2[C@H](CO)O1)NCC1CC1	/	/	2.2	5.8[16.7 µM]	3.5
Nc1c(CNCc2nnn(Cc3ccccc3)c2N)nnn1Cc1ccccc1	/	/	3.3	/	1.8
Cc1ccc(S(=O)(=O)N2C[C@@H](O)COC[C@@H]3O[C@H](CC(=O)NCCN4CCCCC4)CC[C@H]32)cc1	/	/	4.0	-2.5[16.7 µM]	-1.5
CNC[C@@H]1Oc2c(NS(=O)(=O)c3ccc(Cl)cc3)cccc2C(=O)N([C@H](C)CO)C[C@H]1C	/	/	-1.6	0.2[16.7 µM]	87.2*
CCOC(=O)c1cnn(-c2ccccc2)c1NC(=O)CN1CCCCC1	0.9	33.6*	/	9.7	/
COc1ccc(NC(=O)Nc2ccc3c(c2)C(=O)N([C@@H](C)CO)C[C@@H](C)[C@H](CN(C)Cc2ccc(-c4ccccc4)cc2)O3)cc1	/	/	0.6	-6.9[16.7 µM]	-2.2
C/C=C/c1cnc2c(c1)C(=O)N([C@@H](C)CO)C[C@H](C)[C@@H](CN(C)C(=O)Nc1ccc(F)cc1)O2	/	/	4.3	0.2[16.7 µM]	3.0
CC(=O)OCC12COC3c4ccccc4OC(C)(CC1C)C3C2C (stereo unspecified)	0.1	50.5*	5.9	-0.7	0.7
CNC[C@H]1Oc2ccc(NC(=O)Cc3cn(C)c4ccccc34)cc2C(=O)N([C@H](C)CO)C[C@H]1C	/	/	-0.2	1.9[16.7 µM]	0.2
CNC[C@@H]1Oc2c(NS(=O)(=O)c3cccs3)cccc2C(=O)N([C@H](C)CO)C[C@@H]1C	/	/	8.9	-10.1[16.7 µM]	6.9
Cc1cccnc1NC(=O)CSc1nnc(CNC(=O)c2cccc([N+](=O)[O-])c2)n1C	-1.9	42.4*	3.2	/	7.3
